Only some compounds are listed: those with a hit (about 3.9% of all), similar ones and a draw of the others.
Gli-Sufu antag = blocks Gli-Sufu signaling in a luciferase reporter. Sufu-KO-LIGHT fibroblasts, Gli luciferase reporter luminescence. inhibition, % at 5 µM. 340,000 tested, 0.74% active. AID 588413;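 active means inhibition above about 55%, limit read from the data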;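 further: 0% = DMSO-treated cells and 100% = wells with medium but no cells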
CHOP inh = blocks CHOP induction under ER stress | CHO-K1 CHOP-promoter luciferase, tunicamycin-induced, 15-18 h | inhibition, % at 10 µM | 220,000 tested, 3.8% active;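 active means compounds that reduced the stress-induced luciferase reporter signal by more than about 70% of percent inhibition, limit read from the data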;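 further: 0% = tunicamycin plus vehicle and 100% = wells without tunicamycin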
XBP1 UPR activ = activators of adaptive arm of unfolded protein response (XBP1) | activation, % at 20 µM | CHO-XBP1 luciferase reporter, IRE1-XBP1 UPR activation, luminescence; percent of tunicamycin response, DMSO as zero | 330,000 tested, 0.33% active;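 active means versus positive control, 20 µM dose yields 30% or more activation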;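 further: 100% = tunicamycin at 10 µg/mL and 0% = DMSO only wells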
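incubation = overnight seeding at 37 °C, 6 h compound treatment at 37 °C | assay system = CHO-XBP1 cells stably carrying IRE1-XBP1-driven luciferase reporter | input = 1000 cells per well | detection = luciferase luminescence | dosing = single point, 20 µM final compound, 1% DMSO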
UPR CHOP act = activators of apoptotic arm of unfolded protein response (CHOP) | CHO-CHOP luciferase reporter, UPR activation, luminescence; percent of tunicamycin response over DMSO baseline | activation, % at 10 µM | 330,000 tested, 0.34% active | AID 449763;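 active means at 10 µM dose, activation of 40% or more, normalized to positive control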;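 further: 100% = tunicamycin at 10 µg/mL and 0% = DMSO alone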
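Assay system: CHO cells with stable CHOP pathway luciferase reporter; Buffer or medium: F12 plus 10% serum; Times: 16-18 h cell attachment, then 6 h compound exposure, 37 °C; Signal: luciferase luminescence; Read-out basis: percent activation relative to tunicamycin control; Control set: tunicamycin high control, DMSO low control.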
Jurkat NFkB inh = inhibitors of the PMA/ionomycin-induced NF-kB reporter in Jurkat cells | PMA/ionomycin-induced NF-kB luciferase reporter, luminescence | inhibition, % at 4 µM | 330,000 tested, 0.53% active | AID 435003; in the data active means inhibition above about 50%
697 NFkB inh = lowers PMA/ionomycin-induced NF-kB signal in 697 B cells. 697 B-cell NF-kB luciferase reporter, 16 h. inhibition, % at 4 µM. 330,000 tested, 0.33% active; in the data active means inhibition above about 35%
Gli-Sufu confirm = confirmation of Gli-SUFU pathway antagonists | shares compounds with Gli-Sufu antag | Sufu-KO-LIGHT cells, Gli luciferase reporter, luminescence | inhibition, % at 5 µM | 2,500 tested, 40% active | AID 602428;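 active means mean inhibition at 5 µM reaching about 45%, limit read from the data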;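 further: plate controls were DMSO-treated cells for no effect and wells lacking cells for full effect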
Gli cytotox = counter-screen for Gli-SUFU antagonists: cytotoxicity; shares compounds with Gli-Sufu antag; Sufu-KO-LIGHT cells cytotoxicity, ATP luminescence; cytotoxicity, % at 5 µM; 2,500 tested, 32% active; AID 651994;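 active means mean cytotoxicity at 5 µM above about 25%, limit read from the data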;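 further: cells exposed to compound overnight for roughly 16 to 18 hours; plate controls were DMSO wells with cells for no effect and medium without cells for full effect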
Wnt3a cs = inhibits Wnt3a reporter, counter-screen for Gli-SUFU antagonists | inhibition, % at 6.25 µM | Wnt-LIGHT cells, Wnt3a-driven luciferase reporter, luminescence | AID 651995 | shares compounds with Gli-Sufu antag | 2,500 tested, 20% active;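 active means mean inhibition above about 25%, limit read from the data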
* marks the source's active call; other numbers are inactive results; . = no result given.

SMILES	Gli-Sufu antag	CHOP inh	XBP1 UPR activ	UPR CHOP act	Jurkat NFkB inh	697 NFkB inh	Gli-Sufu confirm	Gli cytotox	Wnt3a cs
Cc1ccc(C(=O)NCCCNC(=O)Cc2ccc(Cl)cc2)cn1	-6	.	4	0	0	2	.	.	.
O=C(N[C@@H]1C/C=C\C[C@H](CC(=O)N(CCO)Cc2ccccc2)C(=O)N[C@@H](Cc2c[nH]c3ccccc23)COC1=O)OCC1c2ccccc2-c2ccccc21	53	.	-3	-1	-6	-23	57*	22	-30
CC1(C)Cc2c(cnn2-c2ccccc2)C(NC(=O)c2ccc[n+]([O-])c2)C1 (stereo not drawn)	51	.	-9	0	-5	-11	21	8	17
CC(=O)N1CCN(C(=O)C2CCN(S(=O)(=O)c3ccccc3C(F)(F)F)CC2)CC1	6	.	-1	0	2	4	.	.	.
CC12CCCCN1CCCc1c2[nH]c2ccccc12 (stereo not drawn)	58*	10	-3	-3	-11	10	33	50*	-11
COc1ccc(NC(=O)Cc2ccccc2)cn1	1	22	-1	-1	4	23	.	.	.
O=C1CCCCC1Nc1ccc(Br)cc1 (stereo not drawn)	-9	.	.	.	.	.	.	.	.
Cc1sc2ncnc(N3CCN(c4ncccn4)CC3)c2c1C	6	26	7	-2	20	3	.	.	.
CCOc1ccc2c(c1)C(C)=CC(C)(C)N2S(=O)(=O)c1ccc(C)cc1	67*	-16	17	1	33	-53	64*	62*	25
Cc1ccc(N2CC(c3nc4ccccc4[nH]3)CC2=O)c(C)c1 (stereo not drawn)	50	28	-1	0	2	9	4	-6	10
COC(C(=O)Nc1ccnn1C1CCN(Cc2nccs2)CC1)c1ccccc1 (stereo not drawn)	25	.	-4	1	5	20	.	.	.
Cc1nc2ccccc2nc(C)c1=NOCc1cccc(F)c1	66*	8	-4	-1	-15	-29	21	6	-21
Cc1ccc(C23CC4CC(CC(NC(=O)NN)(C4)C2)C3)cc1	51	.	-2	-1	3	13	9	-3	3
Cc1ccc(NC(=O)CCOc2ccccc2C)cc1C	-19	.	1	4	-10	6	.	.	.
COc1ccccc1CNC(=O)CCC(=O)N1CC(C)Sc2ccccc21 (stereo not drawn)	7	.	0	2	-12	4	.	.	.
COc1cccc(CN2c3ccc(Br)cc3C(=O)CS2(=O)=O)c1	-4	.	-3	-1	5	13	.	.	.
CCOC(=O)Nc1cccc(OCC(=O)Nc2ccc3c(c2)CCC3)c1	1	.	1	2	4	6	.	.	.
O=C1NC(=O)C2(CCC(C3CCCCC3)CC2)N1 (stereo not drawn)	11	.	.	.	.	.	.	.	.
CCCCn1c(=O)[nH]c(=O)c2c1nc(-c1ccc(C(F)(F)F)cc1)n2C	16	34	3	0	-9	7	.	.	.
Cc1ccc(C(=O)Oc2cccc(-n3cnnn3)c2)cc1	-41	24	3	7	-41	-7	.	.	.
CCOc1cccc(/C=N/NC(=O)c2ccc3c(c2)OCCO3)c1O	37	.	3	5	18	-52	.	.	.
CC(C)[C@H](CN1CCC[C@H]1CN1C(N)=NC[C@H]1C(C)C)N1C[C@@H](Cc2ccccc2)N(CCCC2CCCC2)C1=N	-1	.	2	0	-22	-38	.	.	.
CC(C)(C)c1ccc(OCCCN2CCCC2)cc1	57*	.	1	0	4	2	25	-2	-27
Cc1cccc(N2C(=O)CC(SC(=Nc3ccccc3)Nc3ccccc3)C2=O)c1 (stereo not drawn)	1	69	-1	4	-4	-4	.	.	.
COc1ccc(OCC(=O)N2CCN(c3nnc(-c4ccccc4)c4ccccc34)CC2)cc1	43	30	-1	0	21	4	.	.	.
SMILES	Gli-Sufu antag	CHOP inh	XBP1 UPR activ	UPR CHOP act	Jurkat NFkB inh	697 NFkB inh	Gli-Sufu confirm	Gli cytotox	Wnt3a cs
Cc1ccc(-c2csc(NCCc3nc4cc(Cl)c(Cl)cc4n3CCCO)n2)cc1	57*	.	-1	-2	6	-1	25	35*	-59
COc1ccc(N2CCN(c3ncnc4c3[nH]c3ccccc34)CC2)cc1	71*	50	-1	2	30	11	80*	24	21
Cc1ccc(-c2cc[n+](Cc3ccccc3)cc2)cc1	62*	14	-1	-1	14	34	78*	41*	26*
NC(=O)c1ccccc1OCC(=O)N1CCC(Cc2ccccc2)CC1	53	.	0	4	33	-20	46*	17	27*
COc1ccc(-c2c[n+]3c(n2-c2ccccc2)SCC3)cc1	76*	-5	0	0	39	18	80*	25*	42*
CCOc1ccc2[nH]c3c(N4CCN(C(=O)c5ccco5)CC4)ncnc3c2c1	60*	-8	-1	2	-12	31	50*	19	-78
Cc1nn(C(C)C)c(C)c1CN1CCCC(C(=O)c2cccc(OC(C)C)c2)C1 (stereo not drawn)	59*	-3	5	-1	22	-2	17	24	-30
COc1ccc(C2=[N+](C)CCn3cccc32)c(OC)c1	70*	2	0	-1	34	-21	47*	21	13
CC(=O)c1c(C)[nH]c(C(=O)OCC(=O)Nc2ccc(Cl)cc2[N+](=O)[O-])c1C	75*	64	-1	6	31	-27	75*	31*	24
CCOc1ccc(/C(C)=N\NC(=O)Cc2ccccc2)cc1	7	.	1	-2	5	0	.	.	.
CCOC(=O)c1cc(-c2ccc(F)cc2)nc2c1c(=O)[nH]c(=O)n2Cc1ccccc1	7	.	4	2	22	4	.	.	.
CCCc1ccc(-c2ccc(/C=C/C(=O)O)cc2)nc1	71*	25	.	.	.	.	69*	56*	91*
COCCN(C(=O)c1ccc2c(c1)C(=O)N(c1ccccc1Cl)C2=O)c1c(N)n(CC(C)C)c(=O)[nH]c1=O	-2	.	.	.	.	.	.	.	.
Cc1nn(C)cc1/C=C/C(=O)c1ccccc1	99*	-11	1	4	-31	-33	14	6	-5

Screening data deposited in PubChem BioAssay by several laboratories.
